In ChEMBL document CHEMBL1136272, “Development of a presynaptic 5-HT1A antagonist” (Bioorg Med Chem Lett, 2003):

Legend:
[1] = target: T1, 5-hydroxytryptamine receptor 1A (Rattus norvegicus, UniProt P19327); experiment: Inhibition of the 5-hydroxytryptamine 1A receptor in rat dorsal raphe
T1 sequence (P19327 whole entry): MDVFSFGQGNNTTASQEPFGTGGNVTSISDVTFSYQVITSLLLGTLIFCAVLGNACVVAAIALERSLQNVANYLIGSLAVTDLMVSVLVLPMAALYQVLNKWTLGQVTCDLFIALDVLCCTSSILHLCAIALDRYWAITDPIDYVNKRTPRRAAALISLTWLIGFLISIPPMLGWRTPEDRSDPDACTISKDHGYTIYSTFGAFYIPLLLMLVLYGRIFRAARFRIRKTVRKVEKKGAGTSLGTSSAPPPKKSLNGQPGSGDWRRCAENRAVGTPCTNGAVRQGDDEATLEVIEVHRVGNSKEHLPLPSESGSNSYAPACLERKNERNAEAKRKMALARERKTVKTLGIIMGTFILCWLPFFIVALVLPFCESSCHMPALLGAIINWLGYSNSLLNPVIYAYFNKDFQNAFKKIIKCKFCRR

Rattus norvegicus [2] = experiment: In vivo motor activity determined in rat at 0.1 + 1 mg/kg of ip administration; type: functional; details: route intraperitoneal
Summary of the method: (§1)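 Rat social interaction paradigm with total motor activity counts recorded in the same session. All compounds were given ip, with a saline-treated control group. Combination arms gave a 0.1 mg/kg agent together with a second agent at 1 mg/kg, both ip. Social interaction time (s) and motor counts are reported as mean ± SEM, with significance tested against saline control.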

Rattus norvegicus [3] = experiment: Social interaction time determined in vivo in rat at 0.1 + 1 mg/kg of ip administration; type: functional; details: route intraperitoneal; summary of the method: as §1
Rattus norvegicus [4] = experiment: In vivo motor activity determined in rat at 0.1 mg/kg of ip administration; type: functional; details: route intraperitoneal; summary of the method: as §1
Rattus norvegicus [5] = experiment: Social interaction time determined in vivo rat at 0.1 mg/kg of ip administration; type: functional; details: route intraperitoneal
Summary of the method: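 Rats dosed i.p. against a saline-treated control group. Social interaction time (s) and total motor activity (counts) were recorded in the same social-interaction session and reported as mean ± SEM, with significance tested against saline control.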

[6] = target: Serotonin 2 (5-HT2) receptor (Rattus norvegicus, UniProt P30994+P08909+P14842); experiment: Inhibitory concentration required against 5-hydroxytryptamine 2 receptor in rat cortex using [3H]spiperone
[7] = target: T2, Adrenergic receptor alpha-2 (Rattus norvegicus, UniProt P22086+P19328+P22909); experiment: Inhibitory concentration required against Alpha-2 adrenergic receptor in rat cortex [3H]clonidine
T2 sequence (P22086 whole entry): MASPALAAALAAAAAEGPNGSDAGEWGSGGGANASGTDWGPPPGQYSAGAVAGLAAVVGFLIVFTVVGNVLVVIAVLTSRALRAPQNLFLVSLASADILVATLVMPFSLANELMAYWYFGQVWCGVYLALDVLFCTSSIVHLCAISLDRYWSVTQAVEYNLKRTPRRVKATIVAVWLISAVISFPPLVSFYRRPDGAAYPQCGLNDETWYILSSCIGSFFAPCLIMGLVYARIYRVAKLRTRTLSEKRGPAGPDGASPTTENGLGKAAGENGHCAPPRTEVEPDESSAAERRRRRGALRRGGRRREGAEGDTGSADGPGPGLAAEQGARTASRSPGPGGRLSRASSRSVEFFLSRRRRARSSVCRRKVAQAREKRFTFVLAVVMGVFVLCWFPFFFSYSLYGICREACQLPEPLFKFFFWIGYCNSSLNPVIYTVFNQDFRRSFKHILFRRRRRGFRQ
T2 sequence (P19328 whole entry): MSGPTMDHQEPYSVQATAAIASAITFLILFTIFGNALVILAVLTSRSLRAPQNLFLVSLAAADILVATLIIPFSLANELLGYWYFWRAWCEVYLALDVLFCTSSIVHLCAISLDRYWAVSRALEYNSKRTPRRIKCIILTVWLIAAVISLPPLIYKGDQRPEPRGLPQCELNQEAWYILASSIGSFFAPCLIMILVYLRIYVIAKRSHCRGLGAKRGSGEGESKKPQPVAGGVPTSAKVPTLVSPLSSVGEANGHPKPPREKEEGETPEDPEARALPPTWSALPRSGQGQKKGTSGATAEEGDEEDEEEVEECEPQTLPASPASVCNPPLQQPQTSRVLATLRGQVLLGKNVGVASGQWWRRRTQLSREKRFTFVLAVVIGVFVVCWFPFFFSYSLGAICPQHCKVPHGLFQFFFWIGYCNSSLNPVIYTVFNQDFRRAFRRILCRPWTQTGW
T2 sequence (P22909 whole entry): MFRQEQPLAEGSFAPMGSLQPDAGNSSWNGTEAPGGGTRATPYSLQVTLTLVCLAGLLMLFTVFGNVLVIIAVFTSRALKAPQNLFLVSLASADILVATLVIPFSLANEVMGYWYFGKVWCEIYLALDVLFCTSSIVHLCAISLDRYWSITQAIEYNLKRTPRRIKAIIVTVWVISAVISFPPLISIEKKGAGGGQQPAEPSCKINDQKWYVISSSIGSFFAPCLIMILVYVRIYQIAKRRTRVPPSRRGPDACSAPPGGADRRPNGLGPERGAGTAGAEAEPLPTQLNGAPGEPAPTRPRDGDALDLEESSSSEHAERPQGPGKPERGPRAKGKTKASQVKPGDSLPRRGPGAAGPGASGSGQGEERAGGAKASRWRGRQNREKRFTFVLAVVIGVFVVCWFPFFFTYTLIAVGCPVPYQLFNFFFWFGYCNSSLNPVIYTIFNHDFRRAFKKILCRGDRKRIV

[8] = target: 5-hydroxytryptamine receptor 1B (Rattus norvegicus, UniProt P28564); experiment: Inhibitory concentration required against 5-hydroxytryptamine 1B receptor in rat striatum using [3H]5-HT; type: tissue-based
5-hydroxytryptamine receptor 1B, sequence (P28564 whole entry): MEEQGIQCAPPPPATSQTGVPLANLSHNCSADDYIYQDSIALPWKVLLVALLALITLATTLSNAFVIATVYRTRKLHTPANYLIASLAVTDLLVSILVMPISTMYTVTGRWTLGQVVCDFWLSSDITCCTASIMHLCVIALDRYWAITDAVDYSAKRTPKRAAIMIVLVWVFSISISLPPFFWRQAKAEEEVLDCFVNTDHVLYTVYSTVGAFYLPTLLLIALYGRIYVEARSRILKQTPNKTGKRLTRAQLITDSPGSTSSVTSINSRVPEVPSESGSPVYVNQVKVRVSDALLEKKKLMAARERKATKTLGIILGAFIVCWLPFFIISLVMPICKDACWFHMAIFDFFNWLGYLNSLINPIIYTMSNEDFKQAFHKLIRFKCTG

D(2) dopamine receptor = D(2) dopamine receptor (Rattus norvegicus, UniProt P61169); experiment: Inhibitory concentration required against Dopamine receptor D2 in rat striatum; type: tissue-based
D(2) dopamine receptor, sequence (P61169 whole entry): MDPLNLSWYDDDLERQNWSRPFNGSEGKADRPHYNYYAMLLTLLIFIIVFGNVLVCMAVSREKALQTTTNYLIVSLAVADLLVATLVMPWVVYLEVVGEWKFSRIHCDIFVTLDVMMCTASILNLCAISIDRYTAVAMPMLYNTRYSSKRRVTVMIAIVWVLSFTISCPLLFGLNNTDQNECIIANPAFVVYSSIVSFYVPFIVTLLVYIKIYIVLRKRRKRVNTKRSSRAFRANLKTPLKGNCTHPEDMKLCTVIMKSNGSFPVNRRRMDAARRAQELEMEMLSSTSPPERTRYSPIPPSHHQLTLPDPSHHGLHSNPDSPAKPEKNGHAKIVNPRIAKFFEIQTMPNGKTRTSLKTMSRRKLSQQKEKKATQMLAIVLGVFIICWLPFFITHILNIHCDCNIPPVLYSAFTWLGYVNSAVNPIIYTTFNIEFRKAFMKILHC

[9] = target: T3, Adrenergic receptor alpha-1 (Rattus norvegicus, UniProt P15823+P23944+P43140); experiment: Inhibitory concentration required against alpha-1 adrenergic receptor in rat cortex using [3H]-WB- 4101
T3 sequence (P15823 whole entry): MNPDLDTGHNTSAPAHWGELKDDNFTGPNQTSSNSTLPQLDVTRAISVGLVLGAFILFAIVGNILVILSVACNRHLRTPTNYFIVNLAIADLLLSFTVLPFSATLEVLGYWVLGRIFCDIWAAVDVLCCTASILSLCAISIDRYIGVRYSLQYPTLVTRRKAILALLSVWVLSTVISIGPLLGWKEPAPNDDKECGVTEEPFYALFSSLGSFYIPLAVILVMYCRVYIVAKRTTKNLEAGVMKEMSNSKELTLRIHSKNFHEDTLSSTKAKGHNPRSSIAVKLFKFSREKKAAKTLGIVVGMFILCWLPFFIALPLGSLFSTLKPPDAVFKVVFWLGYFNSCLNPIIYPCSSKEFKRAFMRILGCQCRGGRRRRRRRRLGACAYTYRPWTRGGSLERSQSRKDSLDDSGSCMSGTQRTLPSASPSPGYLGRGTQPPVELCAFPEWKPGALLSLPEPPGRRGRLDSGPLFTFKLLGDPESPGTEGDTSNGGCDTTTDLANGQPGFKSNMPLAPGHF
T3 sequence (P23944 whole entry): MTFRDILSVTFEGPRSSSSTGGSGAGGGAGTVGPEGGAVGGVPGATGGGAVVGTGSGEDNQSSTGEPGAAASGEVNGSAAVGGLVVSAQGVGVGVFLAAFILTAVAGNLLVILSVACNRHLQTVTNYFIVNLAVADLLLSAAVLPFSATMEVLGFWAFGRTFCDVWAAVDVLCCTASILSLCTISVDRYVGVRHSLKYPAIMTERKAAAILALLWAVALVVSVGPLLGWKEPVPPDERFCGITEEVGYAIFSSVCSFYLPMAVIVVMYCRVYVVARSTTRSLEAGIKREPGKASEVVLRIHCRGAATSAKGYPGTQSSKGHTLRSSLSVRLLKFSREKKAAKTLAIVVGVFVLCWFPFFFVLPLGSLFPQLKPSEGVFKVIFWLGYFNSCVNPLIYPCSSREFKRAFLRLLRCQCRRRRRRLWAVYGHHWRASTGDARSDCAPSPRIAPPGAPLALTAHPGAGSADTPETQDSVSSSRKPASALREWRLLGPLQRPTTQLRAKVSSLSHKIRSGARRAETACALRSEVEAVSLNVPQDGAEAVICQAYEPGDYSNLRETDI
T3 sequence (P43140 whole entry): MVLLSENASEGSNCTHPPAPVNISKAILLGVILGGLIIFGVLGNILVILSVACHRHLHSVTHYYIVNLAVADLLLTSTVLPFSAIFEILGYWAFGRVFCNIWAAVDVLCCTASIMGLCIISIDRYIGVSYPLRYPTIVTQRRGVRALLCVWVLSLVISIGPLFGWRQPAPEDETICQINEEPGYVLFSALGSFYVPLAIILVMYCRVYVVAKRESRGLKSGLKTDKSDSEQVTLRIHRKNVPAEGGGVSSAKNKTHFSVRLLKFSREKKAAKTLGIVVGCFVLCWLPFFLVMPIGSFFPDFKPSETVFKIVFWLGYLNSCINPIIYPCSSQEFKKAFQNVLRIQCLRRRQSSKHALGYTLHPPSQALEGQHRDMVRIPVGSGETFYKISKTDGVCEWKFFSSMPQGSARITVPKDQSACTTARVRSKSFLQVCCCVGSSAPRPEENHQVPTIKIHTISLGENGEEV

Rattus norvegicus [10] = experiment: In vivo motor activity determined in rat at 1 mg/kg of ip administration; type: functional; details: route intraperitoneal; summary of the method: as §1
Rattus norvegicus [11] = experiment: Social interaction time determined in vivo in rat at 1 mg/kg of ip administration; type: functional; details: route intraperitoneal; summary of the method: as §1
[12] = target: Sodium-dependent serotonin transporter (Rattus norvegicus, UniProt P31652); experiment: Inhibitory concentration required against 5-HT uptake in rat cortex
Sodium-dependent serotonin transporter, sequence (P31652 whole entry): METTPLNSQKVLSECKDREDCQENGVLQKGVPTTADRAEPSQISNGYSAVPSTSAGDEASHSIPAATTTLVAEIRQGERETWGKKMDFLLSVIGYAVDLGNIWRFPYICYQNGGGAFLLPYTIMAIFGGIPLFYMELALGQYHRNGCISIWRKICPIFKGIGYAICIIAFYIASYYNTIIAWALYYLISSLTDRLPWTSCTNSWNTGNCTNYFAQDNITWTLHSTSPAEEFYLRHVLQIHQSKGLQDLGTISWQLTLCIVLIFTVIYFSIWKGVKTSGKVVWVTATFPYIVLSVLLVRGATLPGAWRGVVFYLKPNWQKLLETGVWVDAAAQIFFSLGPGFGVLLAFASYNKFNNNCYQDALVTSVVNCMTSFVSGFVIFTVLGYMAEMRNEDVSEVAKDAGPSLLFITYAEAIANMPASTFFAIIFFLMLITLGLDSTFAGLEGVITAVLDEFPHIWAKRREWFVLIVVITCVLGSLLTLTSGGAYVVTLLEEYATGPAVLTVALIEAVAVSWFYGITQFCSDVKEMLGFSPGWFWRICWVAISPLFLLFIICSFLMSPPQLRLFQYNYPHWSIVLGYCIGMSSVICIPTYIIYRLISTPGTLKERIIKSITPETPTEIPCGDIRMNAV

SMILES	IC50 [1]	other results
COc1ccc(C2(O)CCC(N3CCN(Cc4ccccc4)CC3)CC2)cc1 (stereo not given)	50 nM	
COc1ccc(F)c(CN2CCN(C3CCC(O)(c4ccc5c(c4)OCO5)CC3)CC2)c1 (stereo not given)	0.75 nM	
COc1ccccc1C1(O)CCC(N2CCN(Cc3ccccc3)CC2)CC1 (stereo not given)	60 nM	
COc1ccc(C2(O)CCC(N3CCN(Cc4ccccc4)CC3)CC2)cc1OC (stereo not given)	140 nM	
COc1cccc(CN2CCN(C3CCC(O)(c4ccc5c(c4)OCO5)CC3)CC2)c1F (stereo not given)	19 nM	
COc1cccc(C2(O)CCC(N3CCN(Cc4ccccc4)CC3)CC2)c1 (stereo not given)	50 nM	
OC1(c2ccc3c(c2)OCO3)CCC(N2CCN(Cc3cccc(Cl)c3)CC2)CC1 (stereo not given)	6 nM	
OC1(c2ccc3c(c2)OCO3)CCC(N2CCN(Cc3c(F)cccc3F)CC2)CC1 (stereo not given)	110 nM	
COc1cccc(CN2CCN(C3CCC(O)(c4ccc5c(c4)OCO5)CC3)CC2)c1.OC1(c2ccc3c(c2)OCO3)CCC(N2CCN(Cc3ccccc3)CC2)CC1 (stereo not given)		Motor activity (Rattus norvegicus [2]): 5100 Counts; Time (Rattus norvegicus [3]): 53 s
COc1ccc(CN2CCN(C3CCC(O)(c4ccc5c(c4)OCO5)CC3)CC2)cc1 (stereo not given)	380 nM	
OC1(c2ccc3c(c2)OCO3)CCC(N2CCN(Cc3cc(F)cc(F)c3)CC2)CC1 (stereo not given)	21 nM	
OC1(c2ccc3c(c2)OCO3)CCC(N2CCN(Cc3cccc(F)c3)CC2)CC1 (stereo not given)	13 nM	
OC1(c2ccc3c(c2)OCO3)CCC(N2CCN(Cc3cc(F)ccc3F)CC2)CC1 (stereo not given)	2.6 nM	
OC(CCCN1CCN(c2ncc(F)cn2)CC1)c1ccc(F)cc1 (stereo not given) [BMY-14802]		Motor activity (Rattus norvegicus [4]): 6800 Counts; Time (Rattus norvegicus [5]): 123 s
OC1(c2ccccc2)CCC(N2CCN(Cc3ccccc3)CC2)CC1 (stereo not given)	460 nM	
OC1(c2ccc(F)cc2)CCC(N2CCN(Cc3ccccc3)CC2)CC1 (stereo not given)	260 nM	

SMILES	IC50 [1]	other results
OC1(c2ccc3c(c2)OCO3)CCC(N2CCN(Cc3ccc(Cl)cc3)CC2)CC1 (stereo not given)	79 nM	
OC1(c2ccc3c(c2)OCO3)CCC(N2CCN(Cc3ccc(F)cc3)CC2)CC1 (stereo not given)	27 nM	
OC1(c2ccc3c(c2)OCO3)CCC(N2CCN(Cc3ccc(F)c(F)c3)CC2)CC1 (stereo not given)	34 nM	
OC1(c2ccc3c(c2)OCO3)CCC(N2CCN(Cc3cccc(Br)c3)CC2)CC1 (stereo not given)	2.8 nM	
O=C1CC2(CCCC2)CC(=O)N1CCCCN1CCN(c2ncccn2)CC1 [BUSPIRONE]		Motor activity (Rattus norvegicus [4]): 6700 Counts; Time (Rattus norvegicus [5]): 125 s
COc1cccc(CN2CCN(C3CCC(O)(c4ccc5c(c4)OCO5)CC3)CC2)c1 (stereo not given)	2.2 nM	IC50 [6]: 28000 nM; IC50 [7]: 1100 nM; IC50 [8]: > 100000 nM; IC50 (D(2) dopamine receptor): 4800 nM; IC50 [9]: 1500 nM; Motor activity (Rattus norvegicus [10]): 5140 Counts; Time (Rattus norvegicus [11]): 65 s; IC50 [12]: 3000 nM
OC1(c2ccc3c(c2)OCO3)CCC(N2CCN(Cc3cccc(F)c3F)CC2)CC1 (stereo not given)	17 nM	
CCOc1cccc(CN2CCN(C3CCC(O)(c4ccc5c(c4)OCO5)CC3)CC2)c1 (stereo not given)	6.7 nM	
COc1cccc(CN2CCN(C3CCC(O)(c4ccc5c(c4)OCO5)CC3)CC2)c1.O=C1CC2(CCCC2)CC(=O)N1CCCCN1CCN(c2ncccn2)CC1 (stereo not given)		Motor activity (Rattus norvegicus [2]): 4600 Counts; Time (Rattus norvegicus [3]): 51 s
COc1cccc(CN2CCN(C3CCC(O)(c4ccc5c(c4)OCO5)CC3)CC2)c1.OC(CCCN1CCN(c2ncc(F)cn2)CC1)c1ccc(F)cc1 (stereo not given)		Motor activity (Rattus norvegicus [2]): 5400 Counts; Time (Rattus norvegicus [3]): 49 s
OC1(c2ccc3c(c2)OCO3)CCC(N2CCN(Cc3ccccc3F)CC2)CC1 (stereo not given)	10 nM	
OC1(c2ccc3c(c2)OCO3)CCC(N2CCN(Cc3ccc(F)cc3F)CC2)CC1 (stereo not given)	57 nM	
OC1(c2ccc3c(c2)OCO3)CCC(N2CCN(Cc3ccccc3Br)CC2)CC1 (stereo not given)	1.2 nM	
COc1ccccc1CN1CCN(C2CCC(O)(c3ccc4c(c3)OCO4)CC2)CC1 (stereo not given)	43 nM	
OC1(c2ccc3c(c2)OCO3)CCC(N2CCN(Cc3ccccc3I)CC2)CC1 (stereo not given)	1.2 nM	
OC1(c2ccc3c(c2)OCO3)CCC(N2CCN(Cc3ccccc3Cl)CC2)CC1 (stereo not given)	1.9 nM	
